STAT1 act – activators of IFN-gamma induced STAT1 signaling; NIH 3T3 STAT1-luciferase reporter, luminescence; 100% = IFN-gamma alone, no compound; activation (% of control), % at 5.5 µM; 200,000 compounds, 2.6% hits; AID 932;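 active means activation above the screen-wide mean activation plus 3 SD, cut at about 130% in these data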;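 further: raw ratio to IFN-gamma control signal so 100% means no change and 0% no light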
NF-kB neuron act – NF-kB expression increase, human neuronal cells; NF-kB reporter expression; active compounds read high; 190,000 compounds, 1.6% hits; fold change at 12.5 µM; in the data active means fold change above about 3.3
STAT3 act – increases IL-6 driven STAT3 reporter signal. U3A cells, IL-6 STAT3-luciferase reporter, luminescence; 100% = signal with IL-6 EC80 alone. activation (% of control), % at 5.6 µM. 190,000 compounds, 0.91% hits;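 active means activation above the screen-wide mean of compound activation plus 3 SD, cut at about 130% in these data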;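 further: 0% = background luminescence of wells with medium and substrate only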
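Test system: Human STAT1-deficient U3A cells with stable STAT3-luciferase reporter | Also added: Interleukin-6, 33 ng/mL | Timing: Compound pre-incubation 1 h before IL-6, then 6 h stimulation at 37 °C | Technique: Luciferase reporter luminescence | Read-out: Percent of IL-6-only median luminescence | Benchmarks: IL-6-only wells as 100% reference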
STAT1 inh – reduces IFN-gamma driven STAT1 reporter signal. NIH 3T3 STAT1-luciferase reporter, luminescence. inhibition, % at 5.5 µM. 200,000 compounds, 0.35% hits. AID 920;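 active means inhibition above a set limit, the mean inhibition across all tested compounds plus 3 SD, cut at about 34% in these data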;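 further: 0% = IFN-gamma with DMSO and 100% = IFN-gamma with 300 µM nifuroxazide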
STAT3 inh-1 – inhibitors of IL-6 induced STAT3 signaling. U3A cells, IL-6 STAT3-luciferase reporter, luminescence; host cell line lacks STAT1. inhibition, % at 5.5 µM. 190,000 compounds, 0.89% hits. AID 862;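 active means inhibition above the mean inhibition across all screened compounds plus 3 SD, cut at about 44% in these data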;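 further: 0% = DMSO only wells and 100% = 100 µM nifuroxazide control wells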
APP 5'UTR act – APP 5'UTR luciferase reporter activation; SH-SY5Y APP 5'UTR luciferase reporter, luminescence; zero percent = DMSO vehicle wells; activation, % at 2 µM; 190,000 compounds, 1% hits; AID 1276;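 active means activation above a set limit, based on mean plus 3 SD of controls, cut at about 140% in these data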
STAT3 inh-2 – confirmation of STAT3 signaling inhibitors; shares compounds with STAT3 inh-1; U3A cells, IL-6 STAT3 luciferase reporter, luminescence; cell line lacks STAT1; 1,200 compounds, 45% hits; inhibition, % at 5.7 µM;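 active means inhibition above the hit cutoff computed for the primary STAT3 screen, cut at about 44% in these data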;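 further: 0% = IL-6 plus DMSO and 100% = IL-6 plus nifuroxazide control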
NFkB inh 2 – inhibits NF-kappaB, counter-screen to STAT3 inhibitors | shares compounds with STAT3 inh-1 | HEK293T NF-kB luciferase reporter, TNF-alpha induced | inhibition, % at 5.7 µM | 1,200 compounds, 36% hits;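 active means inhibition above the mean of solvent-only control wells plus 3 SD, cutoff set per campaign, cut at about 13% in these data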;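 further: 0% = TNF-alpha with DMSO and 100% = TNF-alpha with MG high control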
STAT1 inh 2 – inhibits STAT1, counter-screen to STAT3 inhibitors | shares compounds with STAT3 inh-1 | NIH 3T3 STAT1-luciferase reporter, IFN-gamma induced, luminescence | inhibition, % at 5.7 µM | 1,200 compounds, 27% hits;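 active means inhibition above the mean plus 3 SD of solvent-only control wells, limit set per screening run, cut at about 16% in these data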;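 further: 0% = DMSO with IFN-gamma and 100% = nifuroxazide control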
Numbers without * were called inactive; . = no result given. Hits are enriched below; roughly 4.9% of the tested compounds scored in any of these assays.

SMILES | STAT1 act | NF-kB neuron act | STAT3 act | STAT1 inh | STAT3 inh-1 | APP 5'UTR act | STAT3 inh-2 | NFkB inh 2 | STAT1 inh 2
Cc1c(C(C)C)c(=O)n(-c2ccc(S(=O)(=O)NC3CCCCC3)cc2)n1C | 79 | 0.96 | 57 | 22 | 53* | -12 | 59* | 14* | 21*
Cc1cccc(N2CCN(C(=O)C3CCCN(S(=O)(=O)c4c(C)noc4C)C3)CC2)c1C (centres undefined) | 97 | . | 82 | 4 | 27 | 9 | . | . | .
CC(/C=C1\N=C(SCc2ccccc2)SC1=O)=C\c1ccccc1 | 102 | 1 | 93 | -3 | 9 | -8 | . | . | .
CN(C)c1ccc(C=Nc2ccccc2C(N)=O)cc1 | 135* | 3.7* | 63 | -38 | 45* | 166* | 31 | 9 | -44
O=C(Nc1cccc(S(=O)(=O)Nc2ccc(Cl)cc2)c1)c1ccc(Cl)nc1 | 74 | 0.59 | 33 | 28 | 79* | -2 | 81* | 27* | 23*
Cc1ccc([N+](=O)[O-])cc1NC(=O)c1cccs1 | 97 | 1.1 | 80 | 3 | 27 | -8 | . | . | .
c1ccc(-c2ccc(-c3ccccn3)nn2)nc1 | 114 | 2.2 | 61 | -13 | 51* | 107 | 38 | 0 | -44
Cc1ccc(N2C(=O)c3ccccc3C2O)nc1 (centres undefined) | 99 | 1.3 | 40 | 2 | 74* | 113 | 44* | 8 | -21
O=C(O)/C=C/C(=O)NCc1ccccn1 | 94 | 1.1 | 94 | 5 | 10 | 25 | . | . | .
CC(=O)c1sc(NC(=O)C2COc3ccccc3O2)nc1C (centres undefined) | 82 | 1.5 | 43 | 20 | 74* | 132 | 34 | -2 | -43
O=C1C(C=Nc2ccccc2O)=C(O)c2ccccc21 | 98 | 5* | 59 | 2 | 49* | 114 | -57 | -30 | -11
COc1ccc2c(c1)oc(=O)c1c3ccccc3[nH]c21 | 128 | 1 | 53 | -32 | 60* | 73 | 62* | -10 | -53
CCOC(=O)c1c(NC(=O)CN2C(=O)NC(C)(c3ccccc3)C2=O)sc(C)c1C (centres undefined) | 99 | 0.88 | 103 | 1 | -6 | -18 | . | . | .
Cc1ccc(-c2nn(-c3ccccc3)cc2/C=N/NC(=O)c2ccc(Br)o2)cc1 | 103 | 0.95 | 69 | -4 | 46* | 10 | 28 | 10 | -11
CC(C)C[C@@H]1NC(=O)[C@H](C(C)C)NC(=O)c2cc([N+](=O)[O-])cc(I)c2OCC[C@@H](C(N)=O)NC1=O | 104 | 1.1 | 105 | -5 | -9 | 22 | . | . | .
COc1cccc2sc(NNC(=O)COc3ccccc3)nc12 | 102 | 1.1 | 100 | -4 | 7 | 12 | . | . | .
CC(=O)c1nc(-c2ccccc2)sc1C | 112 | 1.2 | 89 | -13 | 17 | -5 | . | . | .
C[n+]1c2n(c3ccccc31)N=C(c1ccc(-c3ccccc3)cc1)CS2 | 72 | 1.9 | 46 | 29 | 66* | 0 | 33 | 3 | 29*
Cc1cccc(NC(=O)c2sc(C)nc2C)c1 | 106 | 1.8 | 101 | -7 | 2 | 33 | . | . | .
CCN(CC)c1ccc(Nc2nc(N3CCOCC3)c3ccccc3n2)cc1 | 81 | 0.84 | 61 | 20 | 49* | -20 | 41 | 9 | 15
CC(C)CC1=NN(C(=O)c2ccco2)C(O)(C(F)(F)F)C1 (centres undefined) | 99 | 1.1 | 105 | -1 | 0 | 9 | . | . | .
O=C(NCc1ccccn1)c1cn(-c2ccccc2)nc1-c1ccc(Cl)cc1 | 102 | 0.93 | 101 | -2 | -2 | -11 | . | . | .
CCCc1n[nH]c2c1/C(=N/O)CC(c1ccccc1)C2 (centres undefined) | 96 | 1.2 | 64 | 4 | 45* | 28 | 44* | 7 | -3
CCOC(=O)c1ccc(Nc2ccc(-c3ccc(OC)c(OC)c3)nn2)cc1 | 93 | 0.58 | 88 | 8 | 16 | -13 | . | . | .
O=C(Nc1nc(-c2ccc(Cl)s2)cs1)c1ccncc1 | 99 | 1.1 | 49 | 2 | 66* | -9 | 56* | 12 | 10
SMILES | STAT1 act | NF-kB neuron act | STAT3 act | STAT1 inh | STAT3 inh-1 | APP 5'UTR act | STAT3 inh-2 | NFkB inh 2 | STAT1 inh 2
Cc1ccc(C(=O)Nc2nnc(SCC(=O)N3CCCc4ccccc43)s2)cc1 | 82 | 7.1* | 47 | 20 | 62* | 59 | 71* | 56* | 49*
O=C(OCc1cccc([N+](=O)[O-])c1)c1ccc2ccccc2n1 | 99 | 1.2 | 89 | 1 | 18 | 19 | . | . | .
COCCn1c(C)cc(C(=O)COC(=O)c2ccc[nH]c2=O)c1C | 75 | 0.29 | 59 | 28 | 48* | -1 | 2 | -4 | -14
O=C(O)C1CC=CCC1C(=O)NCCCCc1ccccc1 (centres undefined) | 107 | 1.4 | 99 | -7 | 10 | 2 | . | . | .
CN(C)S(=O)(=O)c1cccc(C(=O)N(Cc2ccc(F)cc2)Cc2ccco2)c1 | 97 | 0.98 | 101 | 8 | 3 | -14 | . | . | .
Cc1cc(C)n2nc(-c3ccsc3-n3c(C)ccc3C)cc2n1 | 103 | 1 | 96 | -3 | 15 | 6 | . | . | .
CN(C)/C=N/S(=O)(=O)c1cccn1-c1ncc(C(F)(F)F)cc1Cl | 107 | 1.1 | 106 | -9 | 0 | 6 | . | . | .
Cc1cc(C)nc(SCC(=O)Nc2ccc(N3CCOCC3)c(Cl)c2)n1 | 80 | 1.1 | 63 | 22 | 45* | -9 | 51* | 12 | 24*
COc1ccccc1CNC(=O)c1cn(C)c2ccc(S(=O)(=O)N3CCCC3)cc2c1=O | 94 | 0.87 | 106 | 4 | -4 | 11 | . | . | .
Cc1csc(SCC(=O)NCc2ccccc2Cl)n1 | 96 | 1.1 | 98 | 3 | 9 | 5 | . | . | .
Cc1csc(N/N=C/c2ccccn2)n1 | 74 | 1.5 | 59 | 28 | 53* | 127 | 20 | 10 | -42
CC(C)Cn1c(N)c(C(=O)CSc2ccccc2)c(=O)n(C)c1=O | 99 | 1 | 62 | 1 | 45* | -1 | 44* | -4 | -1
Cc1ccc(C(=O)/C=C/C(=O)c2ccc(C)cc2)cc1 | 89 | 1.5 | 109 | 11 | -8 | -67 | . | . | .
CCOc1ccc(/C=N/Nc2ccccn2)cc1 | 107 | 8.2* | 61 | -8 | 50* | 182* | 7 | -28 | -112
O=C(OCC(=O)N1c2ccccc2Sc2ccccc21)c1ccc[n+]([O-])c1 | 86 | 1 | 101 | 15 | 4 | -1 | . | . | .
COc1cc(CC(=O)OCC(=O)Nc2sccc2C(N)=O)cc(OC)c1OC | 72 | 0.71 | 53 | 32 | 58* | 5 | 55* | 12 | 22*
Cc1noc(C)c1C(=O)Nc1ccc2c(c1)CCC2 | 101 | 1.3 | 96 | -2 | 6 | 0 | . | . | .

Compound activity from PubChem.
